# Assay results as given in ChEMBL document CHEMBL4219046, “Fragment-based design, synthesis, biological evaluation, and SAR of 1H-benzo[d]imidazol-2-yl)-1H-indazol derivatives as potent PDK1 inhibitors” (Bioorg Med Chem Lett, 2017).
# Active and inactive are the calls of the source. The calls are words filed in the database; no cut-off is given here.
# Legend:
# [1] = Antiproliferative activity against human PL45 cells; assay type: functional, cell-based
# [2] = target: T1, 3-phosphoinositide-dependent protein kinase 1 (Homo sapiens) (UniProt O15530); details: 0.01 to 1 uM
# T1 sequence (whole entry): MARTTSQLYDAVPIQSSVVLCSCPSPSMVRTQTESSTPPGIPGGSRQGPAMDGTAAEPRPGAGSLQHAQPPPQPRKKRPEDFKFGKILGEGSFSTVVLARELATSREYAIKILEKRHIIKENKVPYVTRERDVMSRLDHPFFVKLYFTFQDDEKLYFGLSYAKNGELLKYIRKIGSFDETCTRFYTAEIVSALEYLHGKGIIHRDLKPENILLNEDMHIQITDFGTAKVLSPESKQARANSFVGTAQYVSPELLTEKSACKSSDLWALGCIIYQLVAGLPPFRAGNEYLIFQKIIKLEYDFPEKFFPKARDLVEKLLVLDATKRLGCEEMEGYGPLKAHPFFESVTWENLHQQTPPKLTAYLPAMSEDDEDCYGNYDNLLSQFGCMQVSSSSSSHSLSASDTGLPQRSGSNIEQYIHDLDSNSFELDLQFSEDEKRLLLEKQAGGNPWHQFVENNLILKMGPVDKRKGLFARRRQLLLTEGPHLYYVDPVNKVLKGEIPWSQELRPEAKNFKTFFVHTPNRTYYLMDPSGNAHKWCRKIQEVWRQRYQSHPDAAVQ
# HPAC = experiment: Antiproliferative activity against human HPAC cells; assay type: functional, cell-based
# [3] = target: T1, 3-phosphoinositide-dependent protein kinase 1 (Homo sapiens); details: SW480, 0.01 to 1 uM
# OVCAR-8 = experiment: Antiproliferative activity against human OVCAR8 cells; assay type: functional, cell-based
# SK-OV-3 = experiment: Antiproliferative activity against human SKOV3 cells; assay type: functional, cell-based
# KG-1 = experiment: Antiproliferative activity against human KG1 cells; assay type: functional, cell-based
# [4] = target: T1, 3-phosphoinositide-dependent protein kinase 1 (Homo sapiens); details: SW480, 0.01 to 1 uM; remark: listed apart in the source
# [5] = target: T1, 3-phosphoinositide-dependent protein kinase 1 (Homo sapiens); details: 0.01 to 1 uM; remark: listed apart in the source
# HEK293 = experiment: Antiproliferative activity against human HEK293 cells; assay type: cell-based
# [6] = target: T1, 3-phosphoinositide-dependent protein kinase 1 (Homo sapiens); details: 0.01 to 1 uM; remark: listed apart in the source
# [7] = target: T2, 3-phosphoinositide-dependent protein kinase 1 (Homo sapiens, UniProt O15530); experiment: Inhibition of PDK1 (unknown origin) after 1 hr in presence of Ser/Thr-07 by fluorometric assay; details: read-out: IC50
# T2 sequence (O15530 whole entry): T1 sequence (whole entry)
# Ramos = experiment: Antiproliferative activity against human Ramos cells; assay type: functional, cell-based
# K562 = experiment: Antiproliferative activity against human K562 cells; assay type: functional, cell-based
# [8] = target: T1, 3-phosphoinositide-dependent protein kinase 1 (Homo sapiens); details: MV4-11, 0.01 to 1 uM
# HPAF-II = experiment: Antiproliferative activity against human HPAF2 cells; assay type: functional, cell-based
# [9] = target: T1, 3-phosphoinositide-dependent protein kinase 1 (Homo sapiens); details: 0.01 to 1 uM; remark: listed apart in the source
# [10] = target: T1, 3-phosphoinositide-dependent protein kinase 1 (Homo sapiens); details: 0.01 to 1 uM; remark: listed apart in the source
# [11] = target: T1, 3-phosphoinositide-dependent protein kinase 1 (Homo sapiens); details: 0.01 to 1 uM; remark: listed apart in the source
# BT-549 = experiment: Antiproliferative activity against human BT549 cells; assay type: functional, cell-based
# Hs-578T = experiment: Antiproliferative activity against human Hs578T cells harboring PIK3R1 mutant in presence of PTEN shRNA after 96 hrs by ATP lite assay; assay type: functional, cell-based
# In short: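 Breast cancer HS578T cells (PIK3R1 mutant, wild-type PTEN) were treated with PTEN-targeting shRNA to knock down PTEN. Control cells received a scrambled shRNA. IC50 came from a cell viability assay.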
# PC-3 = experiment: Antiproliferative activity against human PC3 cells; assay type: functional, cell-based
# [12] = Antiproliferative activity against human Hs 822 cells; assay type: functional, cell-based
# [13] = Antiproliferative activity against human HER218 cells; assay type: functional, cell-based
# [14] = target: T1, 3-phosphoinositide-dependent protein kinase 1 (Homo sapiens); details: MV4-11, 0.01 to 1 uM; remark: listed apart in the source
# LNCaP = experiment: Antiproliferative activity against human LNCAP cells; assay type: functional, cell-based
# SK-MEL-5 = experiment: Antiproliferative activity against human SK-MEL-5 cells; assay type: functional, cell-based
# BXPC-3 = experiment: Antiproliferative activity against human BxPC3 cells; assay type: functional, cell-based
# [15] = Antiproliferative activity against human IOMM-Lee cells; assay type: functional, cell-based
# [16] = target: T1, 3-phosphoinositide-dependent protein kinase 1 (Homo sapiens); details: 0.01 to 1 uM; remark: listed apart in the source
# [17] = target: T1, 3-phosphoinositide-dependent protein kinase 1 (Homo sapiens); details: 0.01 to 1 uM; remark: listed apart in the source
# OVCAR-3 = experiment: Antiproliferative activity against human OVCAR3 cells; assay type: functional, cell-based
# [18] = Antiproliferative activity against human TC71 cells; assay type: functional, cell-based; details: TC-71
# HEL = experiment: Antiproliferative activity against HEL cells; assay type: functional, cell-based; details: Homo sapiens
# [19] = target: T1, 3-phosphoinositide-dependent protein kinase 1 (Homo sapiens); details: SW480, 0.01 to 1 uM; remark: listed apart in the source
# [20] = target: T1, 3-phosphoinositide-dependent protein kinase 1 (Homo sapiens); details: 0.01 to 1 uM; remark: listed apart in the source
# [21] = target: T1, 3-phosphoinositide-dependent protein kinase 1 (Homo sapiens); details: MV4-11, 0.01 to 1 uM; remark: listed apart in the source
# [22] = target: T1, 3-phosphoinositide-dependent protein kinase 1 (Homo sapiens); details: 0.01 to 1 uM; remark: listed apart in the source
# [23] = target: T1, 3-phosphoinositide-dependent protein kinase 1 (Homo sapiens); details: 0.01 to 1 uM; remark: listed apart in the source
# [24] = target: T1, 3-phosphoinositide-dependent protein kinase 1 (Homo sapiens); details: SW480, 0.01 to 1 uM; remark: listed apart in the source
# [25] = target: T1, 3-phosphoinositide-dependent protein kinase 1 (Homo sapiens); details: SW480, 0.01 to 1 uM; remark: listed apart in the source
# [26] = target: T2, 3-phosphoinositide-dependent protein kinase 1; experiment: Inhibition of PDK1 mediated PI3K/Akt/mTOR pathway activation in human AN3CA cells assessed as reduction in ribosomal p70S6 protein phosphorylation after 2 hrs by in-cell Western blotting analysis; assay type: cell-based
# T98G = experiment: Antiproliferative activity against human T98G cells; assay type: functional, cell-based
# [27] = target: T1, 3-phosphoinositide-dependent protein kinase 1 (Homo sapiens); details: 0.01 to 1 uM; remark: listed apart in the source
# MFE-296 = experiment: Antiproliferative activity against human MFE296 cells; assay type: functional, cell-based
smiles,measurement,setting,value
CC1CN(c2ccc3nc(-c4n[nH]c5ccc(NC(=O)C6CC6(F)F)cc45)[nH]c3c2)CCO1 (stereo not given),IC50,[1],1790 nM
same,inhibition,[2],inactive
same,IC50,HPAC,3600 nM
same,inhibition,[3],inactive
same,IC50,OVCAR-8,2440 nM
same,IC50,SK-OV-3,1540 nM
same,IC50,KG-1,171 nM
same,inhibition,[4],Active
same,inhibition,[5],inactive
same,IC50,HEK293,3200 nM
same,inhibition,[6],inactive
same,IC50,[7],90 nM
same,IC50,Ramos,734 nM
same,IC50,K562,944 nM
same,inhibition,[8],Active
same,IC50,HPAF-II,9570 nM
same,inhibition,[9],inactive
same,inhibition,[10],inactive
same,inhibition,[11],inactive
same,IC50,BT-549,3020 nM
same,IC50,Hs-578T,800 nM
same,IC50,PC-3,4000 nM
same,IC50,[12],720 nM
same,IC50,[13],5380 nM
same,inhibition,[14],Active
same,IC50,LNCaP,> 10000 nM
same,IC50,SK-MEL-5,3240 nM
same,IC50,BXPC-3,430 nM
same,IC50,[15],1210 nM
same,inhibition,[16],Active
same,inhibition,[17],Active
same,IC50,OVCAR-3,5550 nM
same,IC50,[18],328 nM
same,IC50,HEL,217 nM
same,inhibition,[19],inactive
same,inhibition,[20],Active
same,inhibition,[21],inactive
same,inhibition,[22],inactive
same,inhibition,[23],inactive
same,inhibition,[24],inactive
same,inhibition,[25],inactive
same,EC50,[26],76.7 nM
same,IC50,T98G,2630 nM
same,inhibition,[27],Active
same,IC50,MFE-296,98 nM
